The test system of series [1] is Aspergillus fumigatus. In words: Antifungal activity against Aspergillus fumigatus ATCC 1022 assessed as inhibition of fungal growth by CLSI method. It is filed as functional, organism-based.
Series [2] deals with Klebsiella pneumoniae. In words: Antibacterial activity against Klebsiella pneumoniae ATCC BAA1705 assessed as inhibition of bacterial growth by CLSI method. Type of series: functional, organism-based.
Series [3] deals with Cell membrane. Description: Induction of membrane permeabilization and disruption in Cryptococcus neoformans ATCC350 assessed as increase in green fluorescence intensity using FITC-labeled compound at MIC measured after 1 hr by confocal laser scanning microscopic analysis. Type of series: subcellular.
The test system of series [4] is Candida albicans. In words: Antifungal activity against Candida albicans ATCC 10231 assessed as inhibition of fungal growth by CLSI method. Type of series: functional, organism-based.
Series [5] concerns Vero. In words: Cytotoxicity against African green monkey Vero cells assessed as reduction in cell viability incubated for 48 hrs by Neutral red assay. It is filed as cell-based. Conditions: chlorocebus sabaeus. A digest of the protocol: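 VERO monkey kidney cells seeded at 25,000 cells/well and incubated 24 h to confluency. Peptide added, then a further 48 h incubation. Viability read by neutral red uptake.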

The nature of series [6]: Aggregation property of the compound in PBS assessed as particle size at pH 7.4 measured after 4 hrs by dynamic light scattering analysis (reference value: 802 nm). It is filed as physicochemical. The following applies: buffer, pH 7.4, 4 h.
The nature of series [7]: Aggregation property of the compound in PBS assessed as polydispersity index at pH 7.4 by dynamic light scattering analysis (reference value: 0.383). Type of series: physicochemical. The following applies: buffer.
For series [8], the system named is Cryptococcus neoformans. In words: Antifungal activity against Cryptococcus neoformans ATCC 90113 assessed as inhibition of fungal growth by CLSI method. It is filed as functional, organism-based.
The test system of series [9] is Enterococcus. Description: Antibacterial activity against vancomycin resistant Enterococcus ATCC MP-1 assessed as inhibition of bacterial growth by CLSI method. It is filed as functional, organism-based.
The test system of series [10] is Escherichia coli. Description: Antibacterial activity against Escherichia coli ATCC 35218 assessed as inhibition of bacterial growth by CLSI method. It is filed as functional, organism-based.
In series [11] the test system is Pseudomonas aeruginosa. Description: Antibacterial activity against Pseudomonas aeruginosa ATCC 27853 assessed as inhibition of bacterial growth by CLSI method. It is filed as functional, organism-based.
Series [12] concerns Staphylococcus aureus. Description: Antibacterial activity against methicillin-resistant Staphylococcus aureus ATCC 33591 assessed as inhibition of bacterial growth by CLSI method. Type of series: functional, organism-based.
For series [13], the system named is Cell membrane. In words: Disruption of Plasma membrane in Cryptococcus neoformans ATCC350 by HR-TEM analysis. Type of series: cell membranes.
Series [14] has as its system Cell membrane. Description: Induction of pore formation in Cryptococcus neoformans ATCC350 assessed as membrane permeabilization by measuring release of intracellular material at MIC by scanning electron microscopy. Type of series: subcellular.
The subject of series [15] is Cryptococcus neoformans. In words: Induction of DNA damage in Cryptococcus neoformans ATCC350 assessed as nuclear and chromatin fragmentation by measuring reduction in blue fluorescence intensity at MIC measured after 1 hr by DAPI staining based confocal laser scanning microscopic analysis. Type of series: functional, organism-based. The procedure, abridged:
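Cells centrifuged, resuspended in PBS and stained with DAPI (3.01 µM, 10 min). Confocal imaging at Ex/Em 350/470 nm, with untreated cells as control.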

Series [16] can be described thus: Aggregation property of the compound in PBS assessed as polydispersity index at pH 7.4 by dynamic light scattering analysis (reference value: 0.333). It is filed as physicochemical. Conditions: buffer.
For series [17], the system named is Lipid bilayer. In words: Binding affinity to mammalian membrane mimic EPYC/cholesterol (10:1) small unilamellar vesicle assessed as Stern-Volmer quenching constant by tryptophan quenching analysis.
For series [18], the system named is Cell wall. Description: Disruption of Cell wall in Cryptococcus neoformans ATCC350 by HR-TEM analysis. It is filed as subcellular.
Series [19] relates to Cryptococcus neoformans. In words: Disruption of capsule in Cryptococcus neoformans ATCC350 by HR-TEM analysis.
Series [20] can be described thus: Aggregation property of the compound in PBS assessed as particle size at pH 7.4 measured after 4 hrs by dynamic light scattering analysis (reference value: 2073 nm). Type of series: physicochemical. The following applies: buffer, pH 7.4, 4 h.
For series [21], the system named is Lipid bilayer. Description: Binding affinity to bacterial membrane mimic EPYC/EPYG (7:3) small unilamellar vesicle assessed as Stern-Volmer quenching constant by tryptophan quenching analysis.
Series [22] has as its system Cell membrane. Description: Induction of membrane permeabilization in Cryptococcus neoformans ATCC350 assessed as increase in red fluorescence intensity at MIC measured after 1 hr by propidium iodide staining based confocal laser scanning microscopic analysis. It is filed as subcellular. A digest of the protocol: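 Cells centrifuged, resuspended in PBS pH 7.4 and stained with propidium iodide. Confocal imaging at >560 nm, with untreated cells as control.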

In series [23] the test system is Cryptococcus neoformans. Description: Potency index, ratio of Amphotericin B MIC to test compound MIC for antifungal activity against Cryptococcus neoformans ATCC 90113 assessed as inhibition of fungal growth by CLSI method. Type of series: functional.
The test system of series [24] is Cryptococcus neoformans. Description: Potency index, ratio of Amphotericin B IC50 to test compound IC50 for antifungal activity against Cryptococcus neoformans ATCC 90113 assessed as inhibition of fungal growth by CLSI method. It is filed as functional.

In brackets after ≈: the same amount, converted by molar mass. Activity calls are given as the source filed them. Where a SMILES comes first, the peptide text is derived from it. The star is where a group is joined. Boc = CC(C)(C)OC(=O)*

The IC50 is the concentration that gives 50% inhibition. With `COC(=O)[C@H](CCCNC(=N)N)NC(=O)[C@H](Cc1c[nH]c2ccccc12)NC(=O)[C@H](Cc1c[nH]cn1)NC(=O)OC(C)(C)C` (Boc-His-Trp-Arg-OMe), the result in series [1], in series [2], in [3] and in series [4] was inactive. Also, the values for the Activity in series [5], in series [6] and in series [7] were > 10 µg/mL, 108 nm and 0.922, respectively. In series [8], the IC50 was > 20 µg/mL.
Broadly, the MIC is the smallest concentration in the dilution series that meets the test's criterion for growth inhibition. As to `Cl.Cl.N=C(N)NCCC[C@H](NC(=O)[C@H](Cc1c[nH]c2ccccc12)NC(=O)[C@@H](N)Cc1c[nH]c(-c2ccc(-c3ccccc3)cc2)n1)C(=O)NCc1ccccc1`, the IC50 in series [9] is 8.33 µg/mL; in series [10], > 20 µg/mL; in series [11], 18.7 µg/mL; in [12], 4.44 µg/mL; in series [8], 1.17 µg/mL. Besides, the MIC is 20 µg/mL in [9], > 20 µg/mL in series [11], 5 µg/mL in series [12] and 5 µg/mL in [8]. Besides, the result in [1], in series [2] and in [4] was inactive. Further, the Activity in series [5] is > 10 µg/mL.
`CCCCc1ccc(-c2nc(C[C@H](N)C(=O)N[C@@H](Cc3c[nH]c4ccccc34)C(=O)N[C@@H](CCCNC(=N)N)C(=O)OC)c[nH]2)cc1.Cl.Cl`: the IC50 in series [9] was 15.4 µg/mL; in series [10] it was 15.6 µg/mL; in series [11] it was > 20 µg/mL; in series [12] it was 8.74 µg/mL; in series [8] it was 0.37 µg/mL. Further, the MIC in series [9] is 20 µg/mL; in [10] it was > 20 µg/mL; in series [12], 10 µg/mL; in [8], 0.63 µg/mL. The outcome in series [13], in series [14], in [3], in series [15], in series [18] and in series [19] was Active. Besides, in series [22], the outcome was Active. Moreover, the result in series [1], in [2] and in series [4] was inactive. Besides, the values for the Activity in [5], in series [16] and in series [20] were > 10 µg/mL, 0.584 and 2792 nm, respectively. Besides, the figures for the KSV in series [17] and in [21] were 146 and 6.68, respectively. In addition, the Ratio in [23] was 2. Moreover, the “Ratio IC50” value in series [24] is 2.
In the case of `CCc1ccc(-c2nc(C[C@H](NC(=O)OC(C)(C)C)C(=O)N[C@@H](Cc3c[nH]c4ccccc34)C(=O)N[C@@H](CCCNC(=N)N)C(=O)NCc3ccccc3)c[nH]2)cc1`, the IC50 in series [9] is 14.9 µg/mL (≈ 18.8 µM); in [10], > 20 µg/mL; in [11], > 20 µg/mL; in series [12], 8.93 µg/mL (≈ 11.3 µM); in series [8] it was 1.5 µg/mL (≈ 1.9 µM). Also, the MIC in [9] was > 20 µg/mL; in series [12] it was 20 µg/mL (≈ 25.3 µM); in series [8] it was 2.5 µg/mL (≈ 3.16 µM). Further, the result in series [1], in series [2] and in series [4] was inactive. Besides, the Activity in series [5] was > 10 µg/mL.
Consider `CCCCc1ccc(-c2nc(C[C@H](NC(=O)OC(C)(C)C)C(=O)N[C@@H](Cc3c[nH]c4ccccc34)C(=O)N[C@@H](CCCNC(=N)N)C(=O)OC)c[nH]2)cc1`, for which the IC50 in [9] is 7.82 µg/mL (≈ 10.5 µM); in series [10], 17.9 µg/mL (≈ 24 µM); in series [11] it was > 20 µg/mL; in series [12] it was 9.29 µg/mL (≈ 12.5 µM); in [8], 1.99 µg/mL (≈ 2.68 µM). Moreover, the MIC in series [9] was 20 µg/mL (≈ 26.9 µM); in series [10], > 20 µg/mL; in series [12], 10 µg/mL (≈ 13.4 µM); in [8], 2.5 µg/mL (≈ 3.36 µM). In addition, the result in [1], in series [2] and in series [4] was inactive. Also, the Activity in series [5] was > 10 µg/mL.
`CCc1ccc(-c2nc(C[C@H](N)C(=O)N[C@@H](Cc3c[nH]c4ccccc34)C(=O)N[C@@H](CCCNC(=N)N)C(=O)OC)c[nH]2)cc1.Cl.Cl`: the IC50 in series [9] was > 20 µg/mL; in series [10], 17.4 µg/mL; in series [11] it was > 20 µg/mL; in series [12] it was > 20 µg/mL; in [8], 1.85 µg/mL. Moreover, the outcome in series [1], in series [2] and in series [4] was inactive. For the same compound, the MIC in series [10] is > 20 µg/mL; in [8], 2.5 µg/mL. Also, in [5], the Activity is > 10 µg/mL.
In the case of `CCCCc1ccc(-c2nc(C[C@H](N)C(=O)N[C@@H](Cc3c[nH]c4ccccc34)C(=O)N[C@@H](CCCNC(=N)N)C(=O)NCc3ccccc3)c[nH]2)cc1.Cl.Cl`, the IC50 in [9] was found to be 9.99 µg/mL; in [10], 16.3 µg/mL; in series [11], 17.2 µg/mL; in [12] it was 4.46 µg/mL; in [8], 2.27 µg/mL. Also, the MIC was 20 µg/mL in [9]; > 20 µg/mL in [10]; > 20 µg/mL in [11]; 10 µg/mL in series [12]; 5 µg/mL in [8]. The outcome in series [1], in [2] and in [4] was inactive. In addition, the Activity in [5] was > 10 µg/mL.
